Source: PubChem (several laboratories)
Sampled rows, rich in hits. Any-hit rate of the full collection: about 2.9%.
Autophagy HCS: autophagy modulators in MEF cells, primary screen, imaging, high-content, MEF GFP-LC3; MEF GFP-LC3 puncta imaging; test concentration mostly 10 µM; hit rate 0.98% among 190,000; calls only at 10 µM (by protocol);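 active = percentage of spot-positive cells more than 3 SD above its plate mean, without a fluorescence outlier flag or 80% toxicity; inconclusive = no clear call, values can overlap the other calls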
Wee1 stabilizer: Wee1 degradation inhibitors, primary screen, cell-based, HeLa, Wee1K328M-luciferase, luminescence; Wee1-like protein kinase (Homo sapiens), P30291; HeLa Luc-Wee1K328M stability; 100% = proteasome inhibitor MG132 effect; reporter increase, % at 5 µM; hit rate 1.2% among 220,000; AID 1321, 2008;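 active = activation above the mean of all tested compounds plus 3 SD, set per screening run, cut at about 8.8% in these data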;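 note: cells exposed to compound for 20 h before luminescence read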
Target sequence (P30291 whole entry K328M): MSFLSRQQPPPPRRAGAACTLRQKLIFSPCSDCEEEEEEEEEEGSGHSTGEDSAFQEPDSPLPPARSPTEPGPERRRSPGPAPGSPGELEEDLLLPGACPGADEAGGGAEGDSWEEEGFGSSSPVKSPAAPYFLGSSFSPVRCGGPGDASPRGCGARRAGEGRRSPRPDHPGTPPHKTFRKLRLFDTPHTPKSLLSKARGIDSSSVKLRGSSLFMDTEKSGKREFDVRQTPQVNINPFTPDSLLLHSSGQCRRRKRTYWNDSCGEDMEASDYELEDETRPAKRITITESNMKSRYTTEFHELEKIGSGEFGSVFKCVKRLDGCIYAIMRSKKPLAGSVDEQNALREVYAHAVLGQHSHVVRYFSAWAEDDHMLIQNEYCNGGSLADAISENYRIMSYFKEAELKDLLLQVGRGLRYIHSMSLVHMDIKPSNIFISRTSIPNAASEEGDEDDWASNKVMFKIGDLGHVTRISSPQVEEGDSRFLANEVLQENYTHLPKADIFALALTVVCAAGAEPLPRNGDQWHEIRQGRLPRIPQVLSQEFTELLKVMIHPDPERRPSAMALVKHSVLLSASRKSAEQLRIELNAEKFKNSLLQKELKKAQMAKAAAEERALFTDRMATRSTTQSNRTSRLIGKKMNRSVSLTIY
MT stabilizer: microtubule stabilizers in HeLa cells, primary screen, imaging, high-content imaging; HeLa tubulin immunostaining HCS, 24 h; share of cells brighter than vehicle mean+2SD; % tubulin-high responders, % at 10 µM; hit rate 0.83% among 200,000; AID 2205, 2009;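 active = plate Z-score above 3 for both tubulin-high and condensed-nucleus cell shares, with cell loss under 80%, at 10 µM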;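 note: anti alpha tubulin signal scored within the nucleus-defined area of each cell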
Ins promoter up: insulin promoter activators in MIN6 cells, imaging, high-content screening, mouse beta cells; MIN6 insulin promoter-GFP reporter; active compounds read high; hit rate 0.3% among 190,000; AID 1625, 2009; z-score at 5 µM;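 active = z-score above 3 at 5 µM with at least 500 cells counted in the well; inconclusive = wells under 500 cells, flagged as cytotoxic or low count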
b-catenin transl: modulators of beta-catenin nuclear translocation, primary screen, imaging, HeLa cells, immunofluorescence, high-content; hit rate 0.3% among 190,000; AID 1665, 2009; nuclear translocation activity, % at 5 µM;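 active = nuclear translocation activity above 50% at 5 µM, with a well cell count of 50 or more; inconclusive = wells under 50 cells across six images, flagged as toxic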;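 note: per-cell ratio of nuclear to cytoplasmic median beta-catenin stain intensity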
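System: HeLa cells, endogenous beta-catenin; compound dosing: 5 µM primary single dose, 0.1% DMSO, 0.02–20 µM confirmation series; incubation: 24 h compound exposure at 37°C, 5% CO2; signal: beta-catenin immunofluorescence imaging with DAPI; evaluation: % activation, nuclear-to-cytoplasmic median beta-catenin signal ratio per cell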
Each line names hits and unclear results; the compound was inactive in the other large screens.

COc1ccc(C2=NOC(COc3ccc4c(C)cc(=O)oc4c3)C2)c(OC)c1 (stereo not given)	none (no result: Autophagy HCS, MT stabilizer)
CCC(=O)Nc1nc2ccccc2n1CCN(CC)CC	none
O=C(N/N=C/c1ccc(F)cc1)c1sccc1OCc1ccc(F)cc1	MT stabilizer 34, b-catenin transl 87
CC(C)N1CCc2c(sc(NC(=O)c3cc4cc([N+](=O)[O-])ccc4s3)c2C(N)=O)C1	none (no result: Ins promoter up)
CN1CCc2c(sc(NC(=O)c3cc4cc([N+](=O)[O-])ccc4s3)c2C(N)=O)C1	Autophagy HCS active, Ins promoter up inconclusive
O=C(/C=C/c1ccccc1)Nc1scc(-c2ccccc2)c1C(=O)O	Autophagy HCS active
CCOC(=O)c1ccc(N2CCOCC2)c(NC(=O)c2c(-c3ccccc3)noc2C)c1	Wee1 stabilizer 10.5, b-catenin transl 125.2 (no result: Autophagy HCS, MT stabilizer)
CCN(CC)c1ccc(NC(=O)COc2ccc(C#N)cc2)cc1S(=O)(=O)Nc1ccc(OC)cc1	none
COc1ccccc1-n1c(-c2ccc(Cl)cc2)c[nH]c1=S	none
O=C(Nc1ccccc1)Nc1csc2ccccc12	Wee1 stabilizer 10 (no result: Autophagy HCS, MT stabilizer)
CCc1nn(C)c(N)c1C	none
Cc1ccccc1NC(=O)/C=C/c1ccc([N+](=O)[O-])s1	Autophagy HCS active, Ins promoter up inconclusive
Cc1ccc(C2(C(F)(F)F)NC(=O)N3CCN=C3S2)cc1 (stereo not given)	none
O=C(COc1ccc(S(=O)(=O)NC2CCCCC2)cc1)N1CCN(c2cccc(Cl)c2)CC1	none
Cc1cc(C(=O)NNC(=S)NCc2ccco2)nn1C	none
Cc1cccc(NC(=O)C2CCCN2/C=C/C(=O)C(F)(F)F)c1C (stereo not given)	none
CC(=O)N1N=C(c2cccc([N+](=O)[O-])c2)OC1c1cccc(Br)c1 (stereo not given)	MT stabilizer 24, b-catenin transl 66
CC(CCc1ccccc1)NC(=O)/C=C/c1ccccc1 (stereo not given)	none
Cc1ccc(C)c2nc(Cl)c(C3NC(=O)c4ccccc4N3)cc12 (stereo not given)	MT stabilizer 16
CCOCCn1cnc2sc(C(=O)Nc3nc(C)c(C(=O)OCC)s3)c(C)c2c1=O	none
Cc1ccccc1NC(=O)c1c(-c2ccccc2)noc1C	none
c1csc(CNc2nc(-c3cccs3)nc3ccccc23)c1	none
COCCN(CC(=O)NC1CCCCC1)C(=O)CCCC(=O)Nc1ccccn1	none
Cc1c(C(=O)Nc2ccc(-c3nnc4n3CCCCC4)cc2)oc2ccc(Br)cc12	none
Cc1cc(C)n(-c2ccc(C(=O)Nc3nc4ccccc4s3)cc2)n1	none
Cc1c(CN2CCCC(C(=O)c3cccc(OC(C)C)c3)C2)c(=O)n(-c2ccccc2)n1C (stereo not given)	Autophagy HCS active
CCCCC(=NCCc1c(C)[nH]c2ccc(OC)cc12)C1=C(O)CC(c2ccccc2)CC1=O (stereo not given)	MT stabilizer 17
O=C(COc1ccccc1-c1ccccc1)N/N=C/c1cccc2ccccc12	Autophagy HCS active, b-catenin transl 112
Cc1ccc(C)c(C2NC(=O)c3ccccc3N2)c1 (stereo not given)	b-catenin transl 64 (no result: Autophagy HCS, MT stabilizer)
COC(=O)C1C(=O)C=C(Nc2ccc(F)cc2)CC1c1ccc(OC)cc1 (stereo not given)	none (no result: Ins promoter up)
CCOC(=O)c1ccccc1NC(=O)CN(c1ccccc1OCC)S(C)(=O)=O	none (no result: Ins promoter up)
Cc1ccc(C)c2nc3sc(C(=O)N4CCCc5ccccc54)c(N)c3cc12	Autophagy HCS active (no result: Ins promoter up, b-catenin transl)
COc1ccccc1CCNC(=O)NC1CCCCC1	Wee1 stabilizer 9.7
O=C(Nc1cccc(S(=O)(=O)NCc2ccco2)c1)c1cc(-c2ccc(F)cc2)nc2ccccc12	Wee1 stabilizer 9.2
O=C(CN1CCN(Cc2ccccc2)CC1)N1CCCc2c1c(=O)oc1ccc(O)cc21	MT stabilizer 35
Cc1nn(-c2ccccc2)c2c1C(c1ccc(Br)s1)C(C#N)=C(N)O2 (stereo not given)	Wee1 stabilizer 9.1
O=C(OCCN1C(=O)c2cccc3c(N4CCOCC4)ccc(c23)C1=O)c1ccccc1Cl	Autophagy HCS active, MT stabilizer 14.0 (no result: b-catenin transl)
COC(=O)c1sccc1NC(=S)N1CCN(c2cc(C)ccc2C)CC1	MT stabilizer 17
CC1CCCC(C)N1C(=O)CSc1nnc(-c2cccs2)o1 (stereo not given)	Ins promoter up 3.46
O=C(CNC(=O)c1ccc2c(c1)OCO2)N/N=C(Br)/C=C/c1ccccc1	MT stabilizer 19
Cc1c(Nc2cc(Cl)c3nonc3c2[N+](=O)[O-])c(=O)n(-c2ccccc2)n1C	Autophagy HCS active (no result: b-catenin transl)
COC(=O)C1=C(Nc2ccc(C)cc2)C=C(C)C(C(=O)OC)C1c1ccc(OC)cc1 (stereo not given)	Autophagy HCS active, MT stabilizer 31, b-catenin transl 72 (no result: Ins promoter up)
Cc1ccc(NC(=O)COC(=O)C2CC(=O)N(Cc3ccccc3)C2)cc1S(=O)(=O)N(C)C (stereo not given)	none
COc1cccc(/C=C/C(=O)OCC(=O)NCCc2ccccc2)c1	none
COc1ccc(Br)cc1/C=C/C(=O)c1ccc(NC(C)=O)cc1	b-catenin transl 52
COc1ccc(/C=N/NC(=O)COc2ccccc2-c2ccccc2)cc1	b-catenin transl 142
COc1ccc(S(=O)(=O)N(C(=O)c2ccncc2)c2ccc3oc4c(c3c2)CCCC4)cc1	MT stabilizer 22
Cc1nc(C(F)(F)F)c(C(=O)N/N=C(\N)c2ccccn2)s1	none
O=C(CSc1ncccn1)N1CCC(Cc2ccccc2)CC1	none
CCOc1ccc2nc(COC(=O)c3ccncc3)c(C(=O)c3ccccc3)[n+]([O-])c2c1	none (no result: Autophagy HCS, MT stabilizer)
CCN(CC)CCNC(=O)c1ccccn1	Wee1 stabilizer 16
O=C(COc1ncnc2ccccc12)c1ccc2c(c1)OCCO2	none
Cc1cc(C)n(-c2cccc(Cl)c2)c(=O)c1C#N	Autophagy HCS active
CC(C)OC(=O)CSc1nc(Cc2cccs2)nc2ccccc12	none
CCOC(=O)CN1C(=O)CN(c2ccc(C)cc2)C1=O	none
COC(=O)CSc1nc2ccc(NC(=O)c3ccccc3C(=O)N3CCOCC3)cc2s1	none
CCCCn1c(Oc2ccc(C(=O)OC)cc2)nc2c1c(=O)n(C)c(=O)n2C	Autophagy HCS active
OC[C@H](O)[C@H](O)[C@@H](O)[C@@H](O)[C@@H]1SC(c2ccccc2)=NN1c1ccccc1	none (no result: Autophagy HCS, MT stabilizer)
CCOc1ccc2nc(C)cc(Nc3cccc([N+](=O)[O-])c3)c2c1	Autophagy HCS active
CN1CCN(c2ccc(NC(=O)c3ccc(-c4ccc(Br)cc4)o3)cc2)CC1	Autophagy HCS active
O=C(CC1S/C(=N/N=C/c2ccco2)NC1=O)Nc1cccc(Cl)c1Cl (stereo not given)	none
CCCCC1(Cc2cccc([N+](=O)[O-])c2)C(=O)N(c2ccccc2)N(c2ccccc2)C1=O	none
O=C(N/N=C/c1cccs1)c1n[nH]c2c1CCC2	MT stabilizer 25
CC(=O)Cc1nsc(NC(=O)c2ccc(-c3cc(C(F)(F)F)ccc3Cl)o2)n1	none (no result: Ins promoter up, b-catenin transl)
